Laboratory results published in ChEMBL document CHEMBL1152792, “Synthesis and anticonvulsant activity of amino acid-derived sulfamides” (J Med Chem, 2009).
Calls of active or inactive are those of the source. No cut-off for these calls is given here.

Experiments:
Mus musculus [1] = assay: Anticonvulsant activity in ip dosed albino mouse after 0.5 hrs by MES test; format: functional
Mus musculus [2] = species on record: Mus musculus; assay: Ratio of valproic acid ED50 to compound ED50 in albino mouse after 0.5 hrs by MES test; format: functional
Mus musculus [3] = assay: Anticonvulsant activity in albino mouse at 100 mg/kg, ip after 0.5 hrs by MES test; format: functional, organism-based; design: dose 100 mg/kg
In short: (§1)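 NIH Anticonvulsant Drug Development (ADD) program phase I screen in adult male albino mice (18–23 g). Compound given ip in 30% PEG 400 and 10% water at 0.01 mL/g body weight. Seizures were induced electrically (MES) or chemically (PTZ), and animals were tested 0.5 and 4 h after dosing. Result scored as protected/tested animals.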

Mus musculus [4] = assay: Anticonvulsant activity in albino mouse at 30 mg/kg, ip after 4 hrs by MES test; format: functional, organism-based; design: dose 30 mg/kg; in short: as §1
Mus musculus [5] = assay: Anticonvulsant activity in albino mouse at 100 mg/kg, ip after 4 hrs by MES test; format: functional, organism-based; design: dose 100 mg/kg; in short: as §1
Mus musculus [6] = assay: Anticonvulsant activity in albino mouse at 100 mg/kg, ip after 0.5 hrs by PTZ test; format: functional, organism-based; design: dose 100 mg/kg; in short: as §1
Mus musculus [7] = assay: Anticonvulsant activity in albino mouse at 30 mg/kg, ip after 4 hrs by PTZ test; format: functional, organism-based; design: dose 30 mg/kg; in short: as §1
Mus musculus [8] = assay: Anticonvulsant activity in albino mouse at 100 mg/kg, ip after 4 hrs by PTZ test; format: functional, organism-based; design: dose 100 mg/kg; in short: as §1
Mus musculus [9] = assay: Toxicity in albino mouse at 30 mg/kg, ip after 0.5 hrs by rotarod test; format: organism-based; design: dose 30 mg/kg, route intraperitoneal; conditions: in vivo
In short: (§2)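 Neurotoxicity was screened by the standardized rotarod test in the ADD phase I protocol. Adult male albino mice (18–23 g) received compound ip in 30% PEG 400 and 10% water at 0.01 mL/g. Animals were tested 0.5 and 4 h post-dose. Result scored as toxic/tested animals.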

Mus musculus [10] = assay: Toxicity in albino mouse at 100 mg/kg, ip after 0.5 hrs by rotarod test; format: organism-based; design: dose 100 mg/kg, route intraperitoneal; conditions: in vivo; in short: as §2
Mus musculus [11] = assay: Toxicity in albino mouse at 300 mg/kg, ip after 0.5 hrs by rotarod test; format: organism-based; design: dose 300 mg/kg, route intraperitoneal; conditions: in vivo; in short: as §2
Mus musculus [12] = assay: Toxicity in albino mouse at 30 mg/kg, ip after 4 hrs by rotarod test; format: organism-based; design: dose 30 mg/kg, route intraperitoneal; conditions: in vivo; in short: as §2
Mus musculus [13] = assay: Toxicity in albino mouse at 100 mg/kg, ip after 4 hrs by rotarod test; format: organism-based; design: dose 100 mg/kg, route intraperitoneal; conditions: in vivo; in short: as §2
Mus musculus [14] = assay: Toxicity in albino mouse at 300 mg/kg, ip after 4 hrs by rotarod test; format: organism-based; design: dose 300 mg/kg, route intraperitoneal; conditions: in vivo; in short: as §2
Mus musculus [15] = assay: Anticonvulsant activity in ip dosed albino mouse after 2 hrs by MES test; format: functional
In short: (§3)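 Phase II quantitative MES test in adult male albino mice (18–23 g). Compound given ip in 30% PEG 400 and 10% water at 0.01 mL/g. Testing was done at the previously determined time of peak effect. Six mice per dose group; ED50 (dose protecting 50% of animals, μmol/kg) calculated from the dose–response curve.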

Mus musculus [16] = species on record: Mus musculus; assay: Ratio of valproic acid ED50 to compound ED50 in albino mouse after 2 hrs by MES test; format: functional
In short: (§4)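 The compound ED50 came from ip dosing in male albino mice (six per dose) at the time of peak effect. The valproate ED50 was taken from earlier literature.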

Mus musculus [17] = assay: Anticonvulsant activity in albino mouse at 30 mg/kg, ip after 0.5 hrs by MES test; format: functional, organism-based; design: dose 30 mg/kg; in short: as §1
Mus musculus [18] = assay: Anticonvulsant activity in albino mouse at 300 mg/kg, ip after 0.5 hrs by MES test; format: functional, organism-based; design: dose 300 mg/kg; in short: as §1
Mus musculus [19] = assay: Anticonvulsant activity in albino mouse at 300 mg/kg, ip after 4 hrs by MES test; format: functional, organism-based; design: dose 300 mg/kg; in short: as §1
Mus musculus [20] = assay: Anticonvulsant activity in albino mouse at 300 mg/kg, ip after 4 hrs by PTZ test; format: functional, organism-based; design: dose 300 mg/kg; in short: as §1
Mus musculus [21] = assay: Anticonvulsant activity in ip dosed albino mouse after 4 hrs by MES test; format: functional; in short: as §3
Mus musculus [22] = species on record: Mus musculus; assay: Ratio of valproic acid ED50 to compound ED50 in albino mouse after 4 hrs by MES test; format: functional; in short: as §4
Mus musculus [23] = assay: Anticonvulsant activity in ip dosed albino mouse after 0.25 hrs by MES test; format: functional

Row | Compound | Activity (Mus musculus [4]) | Activity (Mus musculus [6]) | Activity (Mus musculus [7]) | Activity (Mus musculus [8]) | Activity (Mus musculus [9]) | Activity (Mus musculus [10]) | Activity (Mus musculus [11]) | Activity (Mus musculus [12]) | Activity (Mus musculus [13]) | Activity (Mus musculus [14]) | also measured
1 | CCCC(CCC)C(=O)NCC(N)=O [VALROCEMIDE] |  |  |  |  |  |  |  |  |  |  | ED50 (Mus musculus [1]): 755 µmol/kg; Ratio ED50 (Mus musculus [2]): 1.3
2 | CCCC(CCC)CNS(=O)(=O)NCCC(=O)OC | Active | Active | inactive | inactive | Non-toxic | Non-toxic | Non-toxic | Non-toxic | Non-toxic | Non-toxic | Activity (Mus musculus [3]): inactive; Activity (Mus musculus [5]): inactive; ED50 (Mus musculus [15]): 79 µmol/kg; Ratio ED50 (Mus musculus [16]): 12.8
3 | COC(=O)CCNS(=O)(=O)Oc1ccccc1O | inactive | inactive | inactive | inactive | Non-toxic | Non-toxic | Non-toxic | Non-toxic | Non-toxic | Non-toxic | Activity (Mus musculus [17]): inactive; Activity (Mus musculus [18]): inactive; Activity (Mus musculus [19]): inactive; Activity (Mus musculus [20]): inactive; ED50 (Mus musculus [21]): 374 µmol/kg; Ratio ED50 (Mus musculus [22]): 2.7
4 | CCCC(CCC)C(=O)O [VALPROIC ACID] |  |  |  |  |  |  |  |  |  |  | ED50 (Mus musculus [23]): 1010 µmol/kg
